Reference: ChEMBL document CHEMBL5260797, “N-(1-Benzyl-3,5-dimethyl-1H-pyrazol-4-yl)benzamides: Antiproliferative Activity and Effects on mTORC1 and Autophagy” (ACS Med Chem Lett, 2017)
pEC50: −log10 of the molar value. ≈ marks a conversion by molar mass, not a printed value. Values belong to the molecule of their own block, whether it stands above or below them. Calls of active or inactive are those of the source. No cut-off for these calls is given here.

Tests used:
MIA PaCa-2 = test: Antiproliferative activity against human MIA PaCa-2 cells assessed as cell viability measured after 72 hrs by MTT assay; format: functional, cell-based; conditions: MIA PaCa-2, 72 h
In short: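 MIA PaCa-2 pancreatic cancer cells; EC50 values determined in triplicate.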

mTORC1 (Homo sapiens) [1] = target: T1, mTORC1 (Homo sapiens) (UniProt P42345+Q8N122+Q9BVC4); test: Inhibition of mTORC1 reactivation in human ARPE-19 cells assessed as reduction of 4E-BP1 phosphorylation at 10 uM preincubated for 4 hrs under starvation/refeed condition measured after 1 hr in complete medium by Western blot analysis; format: cell-based; conditions: time 5.0 hrs
T1 sequence (Q8N122 whole entry, looked up, other chains not shown): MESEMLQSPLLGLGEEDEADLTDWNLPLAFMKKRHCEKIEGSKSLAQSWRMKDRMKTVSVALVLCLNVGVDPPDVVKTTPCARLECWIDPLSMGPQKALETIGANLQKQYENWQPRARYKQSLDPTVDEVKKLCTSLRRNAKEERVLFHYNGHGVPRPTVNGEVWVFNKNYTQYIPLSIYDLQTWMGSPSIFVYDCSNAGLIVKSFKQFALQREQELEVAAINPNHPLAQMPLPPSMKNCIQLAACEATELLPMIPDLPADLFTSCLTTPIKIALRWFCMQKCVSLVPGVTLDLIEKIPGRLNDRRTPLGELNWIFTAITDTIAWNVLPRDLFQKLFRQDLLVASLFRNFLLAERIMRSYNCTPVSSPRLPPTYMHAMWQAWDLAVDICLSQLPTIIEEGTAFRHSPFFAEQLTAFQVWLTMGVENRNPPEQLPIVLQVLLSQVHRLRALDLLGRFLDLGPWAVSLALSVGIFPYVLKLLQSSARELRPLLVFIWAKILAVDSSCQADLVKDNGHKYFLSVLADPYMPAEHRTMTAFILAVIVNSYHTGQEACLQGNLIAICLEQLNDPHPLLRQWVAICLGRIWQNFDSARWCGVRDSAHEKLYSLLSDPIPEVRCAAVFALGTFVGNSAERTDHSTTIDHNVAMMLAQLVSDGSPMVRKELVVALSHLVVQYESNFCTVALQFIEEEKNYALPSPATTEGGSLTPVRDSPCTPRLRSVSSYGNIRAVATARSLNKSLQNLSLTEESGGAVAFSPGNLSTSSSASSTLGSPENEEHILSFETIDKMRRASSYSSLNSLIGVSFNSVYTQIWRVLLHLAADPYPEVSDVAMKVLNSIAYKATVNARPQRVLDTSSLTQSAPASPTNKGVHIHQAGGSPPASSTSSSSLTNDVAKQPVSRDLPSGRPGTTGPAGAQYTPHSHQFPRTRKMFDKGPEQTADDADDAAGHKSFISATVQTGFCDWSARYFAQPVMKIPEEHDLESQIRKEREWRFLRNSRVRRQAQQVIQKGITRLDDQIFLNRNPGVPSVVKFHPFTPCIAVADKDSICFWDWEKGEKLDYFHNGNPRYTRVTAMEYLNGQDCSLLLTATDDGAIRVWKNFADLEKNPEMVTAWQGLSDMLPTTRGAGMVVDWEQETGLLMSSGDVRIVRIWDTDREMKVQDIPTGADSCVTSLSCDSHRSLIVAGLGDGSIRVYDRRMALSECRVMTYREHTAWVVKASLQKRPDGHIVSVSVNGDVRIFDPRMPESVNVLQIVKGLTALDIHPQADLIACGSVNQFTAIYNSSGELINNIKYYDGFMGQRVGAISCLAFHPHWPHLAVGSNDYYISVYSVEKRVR
T1 sequence (Q9BVC4 whole entry, looked up, other chains not shown): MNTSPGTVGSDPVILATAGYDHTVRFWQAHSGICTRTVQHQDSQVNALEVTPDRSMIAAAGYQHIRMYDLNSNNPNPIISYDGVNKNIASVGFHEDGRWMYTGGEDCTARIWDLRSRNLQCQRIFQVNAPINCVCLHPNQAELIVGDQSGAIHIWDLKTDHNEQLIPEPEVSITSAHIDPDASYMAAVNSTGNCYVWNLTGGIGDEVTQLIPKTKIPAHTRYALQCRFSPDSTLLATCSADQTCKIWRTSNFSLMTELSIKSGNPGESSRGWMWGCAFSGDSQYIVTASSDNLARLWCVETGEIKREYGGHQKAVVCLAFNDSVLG
In short: (§1)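 ARPE-19 cells starved 4 h in EBSS, then refed 1 h in complete medium with 10 μM compound or DMSO. mTORC1 reactivation read by Western blot as phosphorylation of P70 and 4EBP1.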

ARPE-19 [2] = test: Induction of autophagy in human ARPE-19 cells assessed as appearance of abnormal punctae at 25 uM measured after 1 hr under starvation/refeed condition by immunofluorescence analysis; format: functional, cell-based
In short: (§2)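 ARPE-19 cells starved 4 h in EBSS, then refed 1 h in complete medium containing 25 μM compound or DMSO. LC3 punctae imaged by immunofluorescence, with CD63 co-stain.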

ARPE-19 [3] = test: Induction of autophagy in human ARPE-19 cells assessed as increase in LC3-2 conversion measured after 4 hrs by Western blot analysis; format: functional, cell-based; conditions: dose 25-50 µM
In short: (§3)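 ARPE-19 cells treated 4 h in complete medium without starvation with increasing concentrations (10, 25, 50 μM) or DMSO. LC3 detected by Western blot; LC3-II/actin ratio expressed as fold increase over DMSO control, n = 3.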

ARPE-19 [4] = test: Induction of autophagy in human ARPE-19 cells assessed as LC3 level at 25 uM measured after 4 hrs under starvation/refeed condition by immunofluorescence analysis; format: functional, cell-based; in short: as §2
ARPE-19 [5] = test: Induction of autophagy in human ARPE-19 cells assessed as LC3 enlarged structures at 25 uM pretreated for 30 mins with cells followed by incubation for 4 hrs under starvation condition by immunofluorescence analysis; format: functional, cell-based; conditions: time 4.5 hrs
In short: (§4)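 ARPE-19 cells starved 4 h in EBSS with 25 μM compound or DMSO. LC3-labeled structures imaged by immunofluorescence, with CD63 as late endosomal/lysosomal marker.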

[6] = Cytotoxicity against human ARPE-19 cells assessed as cell viability measured after 72 hrs by MTT assay; format: toxicity, cell-based
ARPE-19 [7] = test: Induction of autophagy in human ARPE-19 cells assessed as LC3 accumulation at 25 to 50 uM measured after 4 hrs under refeed condition by immunofluorescence analysis; format: functional, cell-based; conditions: dose 25-50 µM
ARPE-19 [8] = test: Induction of autophagy in human ARPE-19 cells assessed as decrease in LC3-2/actin ratio at 10 uM pretreated for 30 mins with cells followed by incubation for 4 hrs under starvation condition in presence of bafilomycin by Western blot analysis; format: functional, cell-based; conditions: time 4.5 hrs
In short: (§5)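 ARPE-19 cells pretreated 30 min at 10 μM (or DMSO). Then 4 h with compound in EBSS starvation medium, or in EBSS with 100 nM bafilomycin. LC3-II/actin quantified by Western blot as fold of DMSO control, n = 3.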

mTORC1 (Homo sapiens) [9] = target: T1, mTORC1 (Homo sapiens); test: Inhibition of mTORC1 reactivation in human ARPE-19 cells assessed as reduction of P70 phosphorylation at 10 uM preincubated for 4 hrs under starvation/refeed condition measured after 1 hr in complete medium by Western blot analysis; format: cell-based; conditions: time 5.0 hrs; in short: as §1
[10] = Metabolic stability in human plasma assessed as parent compound remaining measured after 6 hrs by LC-MS/MS analysis; format: ADME, cell-free; conditions: read-out: Stability
ARPE-19 [11] = test: Induction of autophagy in human ARPE-19 cells assessed as appearance of LC3 non-uniformed shapes at 25 uM pretreated for 30 mins with cells followed by incubation for 4 hrs under starvation condition by immunofluorescence analysis; format: functional, cell-based; conditions: time 4.5 hrs; in short: as §4
ARPE-19 [12] = test: Induction of autophagy in human ARPE-19 cells assessed as increase in LC3-labeled punctae at 25 uM measured after 4 hrs by immunofluorescence analysis relative to control; format: functional, cell-based
In short: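 ARPE-19 cells treated 4 h at 25 μM in complete medium without starvation, or with DMSO. LC3 punctae detected by immunofluorescence, with CD63 as late endosomal/lysosomal marker.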

mTORC1 (Homo sapiens) [13] = target: T1, mTORC1 (Homo sapiens); test: Inhibition of mTORC1 in human ARPE19 cells measured after 4 hrs by Western blot analysis; format: cell-based; conditions: ARPE-19, dose 10-50 µM
In short: (§6)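 ARPE-19 cells treated 4 h without starvation with increasing concentrations or DMSO. Basal mTORC1 activity measured by Western blot as phosphorylated P70/total P70, with DMSO set to 100%.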

ARPE-19 [14] = test: Inhibition of autophagy in human ARPE-19 cells assessed as fold decrease in LC3 turnover at 10 uM pretreated for 30 mins with cells followed by incubation for 4 hrs under starvation condition by Western blot analysis; conditions: time 4.5 hrs
[15] = Metabolic stability in mouse plasma assessed as parent compound remaining measured after 6 hrs by LC-MS/MS analysis; format: ADME, cell-free; conditions: read-out: Stability
ARPE-19 [16] = test: Induction of autophagy in human ARPE-19 cells assessed as increase in LC3-2 conversion at 25 to 50 uM measured after 4 hrs by Western blot analysis; format: functional, cell-based; conditions: dose 25-50 µM; in short: as §3
[17] = Thermodynamic aqueous solubility of the compound at pH 7.4 measured after 48 hrs by UV-spectrometry method; format: physicochemical; conditions: read-out: Therm_solubility
ARPE-19 [18] = test: Induction of autophagy in human ARPE-19 cells assessed as decrease in LC3-2/actin ratio at 10 uM pretreated for 30 mins with cells followed by incubation for 4 hrs under starvation condition by Western blot analysis; format: functional, cell-based; conditions: time 4.5 hrs; in short: as §5
mTORC1 (Homo sapiens) [19] = target: T1, mTORC1 (Homo sapiens); test: Inhibition of mTORC1 in human ARPE19 cells assessed as decrease in P70/total P70 phosphorylation level at 10 uM measured after 4 hrs by Western blot analysis; format: cell-based; conditions: ARPE-19; in short: as §6
ARPE-19 [20] = test: Induction of autophagy in human ARPE-19 cells assessed fold increase in LC3 turnover at 10 uM pretreated measured after 1 hr under refeed condition by Westernblot analysis; format: functional
In short: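 ARPE-19 cells pretreated 30 min with 10 μM compound or DMSO, starved 4 h in EBSS, then refed 1 h in complete medium with compound or DMSO. LC3-II/actin quantified by Western blot and expressed as fold increase over DMSO control, n = 3.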

[21] = Metabolic stability in mouse plasma assessed as parent compound remaining measured after 24 hrs by LC-MS/MS analysis; format: ADME, cell-free; conditions: read-out: Stability
ARPE-19 [22] = test: Induction of autophagy in human ARPE-19 cells assessed as increase in LC3-2 conversion at 10 uM measured after 4 hrs by Western blot analysis; format: functional, cell-based; in short: as §3
mTORC1 (Homo sapiens) [23] = target: T1, mTORC1 (Homo sapiens); test: Inhibition of mTORC1 reactivation in human ARPE-19 cells at 25 to 50 uM preincubated for 4 hrs under starvation/refeed condition measured after 1 hr in complete medium by Western blot analysis; format: cell-based; conditions: dose 25-50 µM, time 5.0 hrs
[24] = Metabolic stability in human plasma assessed as parent compound remaining measured after 24 hrs by LC-MS/MS analysis; format: ADME, cell-free; conditions: read-out: Stability
mTORC1 (Homo sapiens) [25] = target: T1, mTORC1 (Homo sapiens); test: Inhibition of mTORC1 in human ARPE19 cells at 10 to 50 uM measured after 4 hrs by Western blot analysis related to control; format: cell-based; conditions: ARPE-19, dose 10-50 µM; in short: as §6
ARPE-19 [26] = test: Reduction in autophagic flux in human ARPE-19 cells at 25 uM incubated for 4 hrs in complete medium in presence of bafilomycin; format: functional, cell-based
In short: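 ARPE-19 cells in full medium with 100 nM bafilomycin plus compound or DMSO. Autophagic flux read as LC3-II by Western blot.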

ARPE-19 [27] = test: Induction of autophagy in human ARPE-19 cells assessed as fold increase in LC3 turnover at 50 uM measured after 4 hrs by Western blot analysis; format: functional
In short: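 ARPE-19 human retinal pigment epithelial cells exposed 4 h to compound or DMSO in complete medium without starvation. LC3 conversion read by Western blot as LC3-II/actin ratio and expressed as fold increase over DMSO control, n = 3.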

SMILES: CNC(=O)c1cccc(Cn2nc(C)c(NC(=O)c3ccc(COc4ccc(C)cc4)cc3)c2C)c1
pEC50 (MIA PaCa-2): 5.59

SMILES: CCN(CC)CCCC(C)Nc1ccnc2cc(Cl)ccc12 (stereo unspecified) [CHLOROQUINE]
pEC50 (MIA PaCa-2): 4.85

SMILES: CNC(=O)c1cccc(Cn2nc(C)c(NC(=O)c3ccc(COc4ccccc4C(F)(F)F)cc3)c2C)c1
pEC50 (MIA PaCa-2): 5.00

SMILES: CNC(=O)c1cccc(Cn2nc(C)c(NC(=O)c3ccc(COc4ccc(C(F)(F)F)cc4C)cc3)c2C)c1
Activity (mTORC1 (Homo sapiens) [1]): Active
Activity (ARPE-19 [2]): Active
Activity (ARPE-19 [3]): Dose-Dependent Effect
Activity (ARPE-19 [4]): Active
Activity (ARPE-19 [5]): Active
EC50 at 72 h [6]: 7.1 µM
Activity (ARPE-19 [7]): Active
Activity (ARPE-19 [8]): inactive
Activity (mTORC1 (Homo sapiens) [9]): Active
remaining at 6 h [10]: 98%
Activity (ARPE-19 [11]): Active
Activity (ARPE-19 [12]): Active
inhibition (mTORC1 (Homo sapiens) [13]): Dose-Dependent Effect
fold change (FC) (ARPE-19 [14]): 1.7
remaining at 6 h [15]: 88%
Activity (ARPE-19 [16]): Active
solubility thermodynamic at 48 h [17]: 166 µM (≈ 91.4 µg/mL)
Activity (ARPE-19 [18]): Active
inhibition (mTORC1 (Homo sapiens) [19]): Active
fold change (FC) (ARPE-19 [20]): 1.7
remaining at 24 h [21]: 93%
Activity (ARPE-19 [22]): Active
Activity (mTORC1 (Homo sapiens) [23]): Active
remaining at 24 h [24]: 100%
pEC50 (MIA PaCa-2): 6.21
inhibition (mTORC1 (Homo sapiens) [25]): 78%
Activity (ARPE-19 [26]): inactive
fold change (FC) (ARPE-19 [27]): 3.3

SMILES: Cc1nn(Cc2cccc(C(=O)NC(C)C)c2)c(C)c1NC(=O)c1ccc(COc2ccccc2)cc1
pEC50 (MIA PaCa-2): 5.05

SMILES: CNC(=O)c1cccc(Cn2nc(C)c(NC(=O)c3ccc(COc4ccc(OC)cc4)cc3)c2C)c1
pEC50 (MIA PaCa-2): 5.10

SMILES: CNC(=O)c1cccc(Cn2nc(C)c(NC(=O)c3ccc(COc4ccccc4C)cc3)c2C)c1
pEC50 (MIA PaCa-2): 5.68

Further lines, results first:

pEC50 (MIA PaCa-2): 5.20
SMILES: CNC(=O)c1cccc(Cn2nc(C)c(NC(=O)c3ccc(COc4ccccc4Cl)cc3)c2C)c1

pEC50 (MIA PaCa-2): 5.00
SMILES: Cc1nn(Cc2ccccc2)c(C)c1NC(=O)c1ccc(COc2ccccc2)cc1

pEC50 (MIA PaCa-2): 4.85
SMILES: CNC(=O)c1cccc(Cn2nc(C)c(NC(=O)c3ccc(COC4CCCCC4)cc3)c2C)c1

pEC50 (MIA PaCa-2): 5.04
SMILES: Cc1nn(Cc2cccc(C(N)=O)c2)c(C)c1NC(=O)c1ccc(COc2ccccc2)cc1

pEC50 (MIA PaCa-2): 5.38
SMILES: CNC(=O)c1cccc(Cn2nc(C)c(NC(=O)c3ccc(COc4ccc(Cl)cc4)cc3)c2C)c1

pEC50 (MIA PaCa-2): < 4.00
SMILES: Cc1nn(Cc2ccc(C(N)=O)cc2)c(C)c1NC(=O)c1ccc(COc2ccccc2)cc1

pEC50 (MIA PaCa-2): 5.21
SMILES: CNC(=O)c1cccc(Cn2nc(C)c(NC(=O)c3ccc(COc4cccc(OC)c4)cc3)c2C)c1
